# Source: ChEMBL document CHEMBL5705890, “Antitumor activity of an allosteric inhibitor of centromere-associated protein-E” (Proc Natl Acad Sci U S A, 2010)
# Columns and labels:
# Format in all cases: functional
# SCaBER = experiment: Anticancer activity against human SCaBER cells assessed as cell growth inhibition measured after 72 hrs by DAPI staining based analysis
# [1] = Anticancer activity against human BC1 cells assessed as cell doubling measured for 72 hrs by DAPI staining based analysis
# SW756 [2] = experiment: Anticancer activity against human SW756 cells assessed as cell doubling measured for 72 hrs by DAPI staining based analysis
# H4 = experiment: Anticancer activity against human H4 cells assessed as cell growth inhibition measured after 72 hrs by DAPI staining based analysis
# In short: (§1)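 Cells seeded, DAPI-stained DNA content of fixed cells read by imaging 24 h after seeding (T0), and again after a further 72 h exposure to a range of drug concentrations (T72). T72 values were normalized to T0. Curve fits gave the concentration producing 50% growth inhibition relative to T0 and Ymax (GI50).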
# CAKI-2 = experiment: Anticancer activity against human CAKI-2 cells assessed as cell doubling measured for 72 hrs by DAPI staining based analysis
# SF-539 = experiment: Anticancer activity against human SF-539 cells assessed as cell doubling measured for 72 hrs by DAPI staining based analysis
# SK-MEL-28 = experiment: Anticancer activity against human SK-MEL-28 cells assessed as cell doubling measured for 72 hrs by DAPI staining based analysis
# DB = experiment: Anticancer activity against human DB cells assessed as cell doubling measured for 72 hrs by DAPI staining based analysis
# [3] = test system: KATO III stomach cancer cell line; experiment: Anticancer activity against human KATO III stomach cancer cell line cells assessed as cell doubling measured for 72 hrs by DAPI staining based analysis
# [4] = test system: KATO III stomach cancer cell line; experiment: Anticancer activity against human KATO III stomach cancer cell line cells assessed as cell growth inhibition measured after 72 hrs by DAPI staining based analysis
# G-401 = experiment: Anticancer activity against human G-401 cells assessed as cell growth inhibition measured after 72 hrs by DAPI staining based analysis; in short: as §1
# NCI-H2171 = experiment: Anticancer activity against human NCI-H2171 cells assessed as cell growth inhibition measured after 72 hrs by DAPI staining based analysis
# UMUC3 = experiment: Anticancer activity against human UM-UC-3 cells assessed as cell growth inhibition measured after 72 hrs by DAPI staining based analysis
# SNU-16 [5] = experiment: Anticancer activity against human SNU-16 cells assessed as cell growth inhibition measured after 72 hrs by DAPI staining based analysis
# [6] = Anticancer activity against human C32TG cells assessed as cell growth inhibition measured after 72 hrs by DAPI staining based analysis
# In short: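 Cells were seeded, and DNA content at 24 h after seeding (T0) was read by imaging of fixed, DAPI-stained cells. Cells were then exposed to a range of drug concentrations for a further 72 h (T72) and DNA content was read again. T72 values were normalized to T0, and GI50 was taken from curve fits as the concentration giving 50% growth inhibition relative to T0 and Ymax.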
# NCI-H187 = experiment: Anticancer activity against human NCI-H187 cells assessed as cell doubling measured for 72 hrs by DAPI staining based analysis
# MDA-MB-435 = experiment: Anticancer activity against human MDA-MB-435 cells assessed as cell growth inhibition measured after 72 hrs by DAPI staining based analysis
# HEC-1-A = experiment: Anticancer activity against human HEC-1-A cells assessed as cell doubling measured for 72 hrs by DAPI staining based analysis
# SNU-16 [7] = experiment: Anticancer activity against human SNU-16 cells assessed as cell doubling measured for 72 hrs by DAPI staining based analysis
# MCF7 = experiment: Anticancer activity against human MCF7 cells assessed as cell doubling measured for 72 hrs by DAPI staining based analysis
# NCI-H1299 = experiment: Anticancer activity against human NCI-H1299 cells assessed as cell growth inhibition measured after 72 hrs by DAPI staining based analysis
# MIA PaCa-2 [8] = experiment: Anticancer activity against human MIA PaCa-2 cells assessed as cell doubling measured for 72 hrs by DAPI staining based analysis
# MIA PaCa-2 [9] = experiment: Anticancer activity against human MIA PaCa-2 cells assessed as cell growth inhibition measured after 72 hrs by DAPI staining based analysis
# HT-3 = experiment: Anticancer activity against human HT-3 cells assessed as cell doubling measured for 72 hrs by DAPI staining based analysis
# SNU-423 = experiment: Anticancer activity against human SNU-423 cells assessed as cell doubling measured for 72 hrs by DAPI staining based analysis
# Capan-2 = experiment: Anticancer activity against human Capan-2 cells assessed as cell doubling measured for 72 hrs by DAPI staining based analysis
# SN12C = experiment: Anticancer activity against human SN12C cells assessed as cell growth inhibition measured after 72 hrs by DAPI staining based analysis
# HCC1954 = experiment: Anticancer activity against human HCC1954 cells assessed as cell growth inhibition measured after 72 hrs by DAPI staining based analysis; in short: as §1
# SW756 [10] = experiment: Anticancer activity against human SW756 cells assessed as cell growth inhibition measured after 72 hrs by DAPI staining based analysis
# NCI-H2170 = experiment: Anticancer activity against human NCI-H2170 cells assessed as cell doubling measured for 72 hrs by DAPI staining based analysis
# NCI-H747 = experiment: Anticancer activity against human NCI-H747 cells assessed as cell growth inhibition measured after 72 hrs by DAPI staining based analysis
# PC-3 = experiment: Anticancer activity against human PC-3 cells assessed as cell growth inhibition measured after 72 hrs by DAPI staining based analysis
# RXF 393 = experiment: Anticancer activity against human RXF 393 cells assessed as cell growth inhibition measured after 72 hrs by DAPI staining based analysis
# SK-N-AS = experiment: Anticancer activity against human SK-N-AS cells assessed as cell doubling measured for 72 hrs by DAPI staining based analysis
# NCI-H209 = experiment: Anticancer activity against human NCI-H209 cells assessed as cell doubling measured for 72 hrs by DAPI staining based analysis
# SCC-25 = experiment: Anticancer activity against human SCC-25 cells assessed as cell doubling measured for 72 hrs by DAPI staining based analysis
# NCI-H292 = experiment: Anticancer activity against human NCI-H292 cells assessed as cell growth inhibition measured after 72 hrs by DAPI staining based analysis
# NCI-H146 = experiment: Anticancer activity against human NCI-H146 cells assessed as cell doubling measured for 72 hrs by DAPI staining based analysis
# MDA-MB-231 = experiment: Antitumor activity against human MDA-MB-231 cells in xenograft model assessed as difference between median time to endpoint time of treated versus control group at 125 mg/kg
# SW837 = experiment: Anticancer activity against human SW837 cells assessed as cell doubling measured for 72 hrs by DAPI staining based analysis
# [11] = Antitumor activity against human MV-522 cells in xenograft model assessed as difference between median time to endpoint time of treated versus control group at 62.5 mg/kg
# 639-V = experiment: Anticancer activity against human 639-V cells assessed as cell doubling measured for 72 hrs by DAPI staining based analysis
structure (smiles),measurement,setting,value
CC(C)Oc1ccc(C(=O)N[C@H](CNC(=O)CN(C)C)Cc2ccc(-c3cn4cccc([C@H](C)O)c4n3)cc2)cc1Cl [GSK-923295A],GI50,SCaBER,54 nM
same,Activity,[1],3.65
same,Activity,SW756 [2],2.36
same,GI50,H4,31 nM
same,Activity,CAKI-2,1.63
same,Activity,SF-539,2.08
same,Activity,SK-MEL-28,2.43
same,Activity,DB,2.76
same,Activity,[3],2.02
same,GI50,[4],79 nM
same,GI50,G-401,26 nM
same,GI50,NCI-H2171,24 nM
same,GI50,UMUC3,23 nM
same,GI50,SNU-16 [5],18 nM
same,GI50,[6],28 nM
same,Activity,NCI-H187,2.08
same,GI50,MDA-MB-435,30 nM
same,Activity,HEC-1-A,2.67
same,Activity,SNU-16 [7],2.92
same,Activity,MCF7,1.65
same,GI50,NCI-H1299,52 nM
same,Activity,MIA PaCa-2 [8],3.72
same,GI50,MIA PaCa-2 [9],23 nM
same,Activity,HT-3,1.95
same,Activity,SNU-423,1.44
same,Activity,Capan-2,1.89
same,GI50,SN12C,29 nM
same,GI50,HCC1954,18 nM
same,GI50,SW756 [10],35 nM
same,Activity,NCI-H2170,1.69
same,GI50,NCI-H747,163 nM
same,GI50,PC-3,28 nM
same,GI50,RXF 393,32 nM
same,Activity,SK-N-AS,2.37
same,Activity,NCI-H209,1.12
same,Activity,SCC-25,2.99
same,GI50,NCI-H292,31 nM
same,Activity,NCI-H146,1.2
same,Time,MDA-MB-231,47.1 days
same,Activity,SW837,1.74
same,Time,[11],12.5 days
same,Activity,639-V,3.86
